Screening results (PubChem)
S100A4 inh HTS – S100A4-myosin IIA interaction inhibition. S100A4/TAMRA-MyoIIA peptide fluorescence polarization. hit rate 0.14% among 360,000. P26447. inhibition, % at 10.7 µM;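 active means mean inhibition of at least 70% across replicates, with every replicate also reaching that level; inconclusive means mean inhibition reaches 70% but some replicates fall short; inactive means mean inhibition below 70%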
Target sequence (P26447 whole entry, looked up): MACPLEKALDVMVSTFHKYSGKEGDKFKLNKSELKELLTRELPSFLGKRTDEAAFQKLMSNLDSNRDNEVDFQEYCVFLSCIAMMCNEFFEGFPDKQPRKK
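Material: S100A4 monomer protein | Medium: HEPES pH 7.2 with CaCl2, KCl, NaCl, DTT, Triton | Reagent: Labelled myosin peptide probe, 5 nM | Doses: One dose per compound | Times: 5 min incubation before reading | Benchmarks: Neutral control DMSO, positive control TFP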
MLL AF4-AF9 inh – MLL-AF4/AF9 protein interaction inhibition | AlphaScreen, biotin-AF4 peptide binding to FLAG-AF9 | inhibition, % at 10 µM | hit rate 0.47% among 350,000 | AID 651704;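 active means every replicate reaching a set inhibition limit, whatever the replicate mean, cut at about 25% in these data; inconclusive means mean inhibition reaches that limit but some replicates miss it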
Target sequence (P42568 whole entry, looked up): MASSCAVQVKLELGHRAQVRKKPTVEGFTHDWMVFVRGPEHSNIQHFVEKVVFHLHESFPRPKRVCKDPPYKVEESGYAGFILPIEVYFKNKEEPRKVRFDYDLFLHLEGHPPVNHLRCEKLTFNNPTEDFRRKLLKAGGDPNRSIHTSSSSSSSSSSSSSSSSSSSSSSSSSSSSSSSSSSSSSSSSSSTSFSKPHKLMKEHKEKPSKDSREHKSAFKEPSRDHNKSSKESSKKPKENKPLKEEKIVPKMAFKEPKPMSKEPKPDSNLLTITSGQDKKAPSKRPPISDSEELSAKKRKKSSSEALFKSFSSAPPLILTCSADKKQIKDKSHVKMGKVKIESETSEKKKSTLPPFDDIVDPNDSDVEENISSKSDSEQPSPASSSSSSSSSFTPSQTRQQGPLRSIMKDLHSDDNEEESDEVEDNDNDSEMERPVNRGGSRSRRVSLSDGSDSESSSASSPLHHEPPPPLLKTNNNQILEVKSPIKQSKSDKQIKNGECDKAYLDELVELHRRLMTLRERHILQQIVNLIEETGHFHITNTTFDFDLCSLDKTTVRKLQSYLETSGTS
RAD52 inh – RAD52 (human) annealing inhibition; recombinant RAD52 DNA annealing, FRET fluorescence; hit rate 0.46% among 360,000; AID 651710; inhibition, % at 18.7 µM; P43351;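 active means every replicate showing at least 50% inhibition; inconclusive means mean inhibition at least 50% but not in every replicate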
ERAP1 HTS inh – blocks human ERAP1 aminopeptidase activity; Q9NZ08; recombinant ERAP1, Leu-AMC fluorescence, 60 min; hit rate 0.15% among 340,000; inhibition, % at 10.7 µM;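 active means mean replicate inhibition of at least 30%, or all replicates individually reaching that 30% level; inactive means mean below 30% and not every replicate reaching it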
GSIS activator – GLuc luminescence reporter in INS-1E cells, primary screen for activators of glucose-dependent secretion of insulin | INS-1E GLuc reporter insulin secretion, 2-3 h | activation, % at 16.6 µM | hit rate 0.61% among 370,000 | AID 743287;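 active means lowest replicate activation of at least 40%, so every replicate reaches that level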
A number is an active result; n = inactive; u = inconclusive; x = no result given; + = active, no number. Compounds with a hit are over-represented: about 1.5% of the library has one in this group of screens.

SMILES	S100A4 inh HTS	MLL AF4-AF9 inh	RAD52 inh	ERAP1 HTS inh	GSIS activator
C[C@H](CO)N1C[C@H](C)[C@@H](CN(C)Cc2ccc(-c3ccccc3)cc2)Oc2ccc(N(C)C)cc2CC1=O	n	59	n	n	n
C[C@@H]1CN([C@H](C)CO)S(=O)(=O)c2ccc(C#Cc3cccc(F)c3)cc2O[C@@H]1CN(C)CC1CC1	n	n	59	n	n
Cc1cccc(CCNC(=O)Cc2ccc(NC3=NC4CS(=O)(=O)CC4S3)cc2)c1 (stereo not given)	n	47	n	n	n
Cc1noc(C)c1NC(=O)N(C)C[C@@H]1Oc2cc(C#CCC(C)C)ccc2S(=O)(=O)N([C@H](C)CO)C[C@H]1C	n	30	n	n	n
CCOC(=O)Nc1ccc2c(c1)Sc1ccccc1N2C(=O)CCN1CCOCC1	x	x	x	x	107
Cc1cccc(-c2ccc(C3[C@@H]4CN(C(=O)Nc5ccccc5)C[C@H]3N4)cc2)c1 (stereo not given in full)	x	x	x	x	n
CCOC(=O)/C(CCC[N+](C)(CC)CC)=N\O	n	n	n	111.4	x
Cc1cc(N/N=C/c2ccc(N(C)C)cc2)c2ccccc2n1	n	n	n	n	n
CCOC(=O)c1cc([N+](=O)[O-])c([N+](=O)[O-])cc1NC(C)=O	n	n	n	n	61
COc1ccc(C(C)(O)c2nc(-c3cccs3)cs2)cc1 (stereo not given)	182.2	n	n	n	n
COc1ccc(CN(C)C[C@H]2OCCCC[C@@H](C)Oc3ccc(NS(=O)(=O)c4ccc(Cl)cc4)cc3C(=O)N([C@H](C)CO)C[C@@H]2C)cc1	n	n	n	n	n
CCN(CC)CCN(C(=O)/C=C/c1cccs1)c1nc2ccc(F)cc2s1	n	n	n	n	n
O=C(CNC(=O)c1ccco1)Nc1ccc(N2CCCCCC2)cc1	n	n	n	n	x
CNC[C@@H]1Oc2c(NS(C)(=O)=O)cccc2C(=O)N(C)C[C@@H]1C	x	x	x	x	n
CCC(Sc1nc2ccncc2[nH]1)C(=O)Nc1ccc(C)c(Cl)c1 (stereo not given)	78.6	n	n	n	n
O=C(NC[C@@H]1CC[C@@H]2[C@@H](CN2S(=O)(=O)c2ccccc2)O1)NC1CCCCC1	n	n	n	n	x
CCNc1nc(NC(C)CC)nc(ON=C(C)C)n1 (stereo not given)	n	n	n	x	56
Cc1ccccc1NC(=S)c1nc2ccccc2[nH]1	n	27.4	n	n	x
O=C(CCN1CCOCC1)c1ccc2c(c1)OCCO2	x	x	x	x	48
O=C(CN1CCCC1)OCCCC1CCCCC1	n	x	n	n	n
CC(C)c1ccc(S(=O)(=O)NCc2ccc3c(c2)OCO3)cc1	n	n	n	n	n
C[C@@H]1CCCCO[C@H](CN(C)C(=O)NC2CCCCC2)[C@H](C)CN([C@H](C)CO)C(=O)c2cc(NS(C)(=O)=O)ccc2O1	x	x	x	x	n
CC(C)(O)c1cn([C@@H]2C[C@@H]3O[C@@H](CO)CC[C@@H]3O[C@@H]2CCc2ccc(-c3ccncc3)cc2)nn1	n	n	n	n	x
COc1ccccc1N1CCN(C(=O)c2noc(C)c2[N+](=O)[O-])CC1	n	n	n	n	56.9
CCOC(=O)N1CCN(C(=O)COc2ccccc2OC)CC1	x	x	x	x	62
SMILES	S100A4 inh HTS	MLL AF4-AF9 inh	RAD52 inh	ERAP1 HTS inh	GSIS activator
CC(C)(C)c1ccccc1OCC(O)CN1CCN(c2ccccn2)CC1 (stereo not given)	n	n	n	n	63
COc1ccc2c3c(n(C)c2c1)[C@@H](CO)N(C(=O)CN(C)C)CC31CCN(C(=O)CN(C)C)CC1	n	n	n	n	n
CCCC(=O)Nc1ccc2c(c1)OC[C@@H](C)N(Cc1ccncc1)C[C@@H](C)[C@H](OC)CN(C)C2=O	n	n	n	n	n
O=C(NCCS(=O)(=O)NCCCc1ccccc1)c1ccccc1	94	n	n	n	n
O=C(C[C@H]1CC[C@@H]2[C@H](COC[C@@H](O)CN2C(=O)Nc2ccccc2)O1)NCc1ccncn1	n	n	n	n	n
CC(C)C[C@H]1CN(CCCC[C@H]2CNC(=O)C(=O)N2Cc2ccccc2)C(=O)C(=O)N1CCc1ccccc1	n	n	n	n	x
COc1cccc(-c2ccc3c(c2)[C@@H]2[C@@H](CCN2S(=O)(=O)c2cccc(OC)c2)[C@@H](CO)N3)c1	n	n	n	n	n
Cc1noc(C)c1NC(=O)Nc1ccc2c(c1)C(=O)N([C@H](C)CO)C[C@H](C)[C@@H](CN(C)C(=O)C1CCCCC1)OCCCC[C@H](C)O2	n	n	n	n	n
Cc1cc2nc3ccc(N(C)C)cc3nc2cc1N	177.9	n	n	n	x
CCCN1CCC(=O)N([C@H](CN=[N+]=[N-])Cc2ccccc2)CC1	n	42.8	n	n	n
COc1cc(C(CCN2CCCC2)c2c(OC)cc(OC)c3c(C)cc(=O)oc23)cc(OC)c1OC (stereo not given)	x	x	x	x	n
COc1cccc(C(=O)OCCCN(C)C)c1	n	n	n	n	n
Cc1ccc(CNC(=O)c2ccc3nc4[nH]c5ccccc5c4nc3c2)cc1	x	x	x	x	61
O=S(=O)(O)c1ccc(O)c2cc(Nc3ccccc3)ccc12	n	n	n	n	x
O=C(c1cccnc1)N1CC(=O)N2[C@H](CO)[C@@H](c3ccc(/C=C/c4ccccc4)cc3)[C@H]2C1	n	27.2	n	n	n
O=C(O)/C=C/c1cccc(OCc2ccccc2)c1	n	n	n	n	n
CCn1nnc(NC(=O)c2sc3ccccc3c2Cl)n1	x	x	x	x	43.0
O=C(Cc1cccnc1)N1CC(=O)N2[C@@H](CO)[C@H](c3ccc(-c4cccc(F)c4)cc3)[C@@H]2C1	x	x	x	x	n
CCOc1ccc(CCNC(=O)CSCc2ccc(C)cc2)cc1OCC	n	n	n	n	n
CCOc1cc(/C=N/NC(=O)CCn2nnc3ccccc32)ccc1O	n	n	n	n	78.2
Cc1ccccc1Nc1c(-c2ccccn2)nc2c(C)cccn12	n	34	n	x	n
CC(C)NC(=O)N1[C@@H]2CN(CC(F)(F)F)C[C@H]1C2c1ccc(Br)cc1 (stereo not given in full)	x	x	x	x	n
O=C(Nc1cccc(NC(=O)c2cccs2)c1)c1ccc(Br)o1	n	n	n	n	n
CCCC#Cc1ccc2c(c1)[C@@H]1[C@@H](CCN1C(=O)C1CC1)[C@@H](CO)N2	x	x	x	x	n
CCOC(=O)N1CCN(CC(=O)Nc2sc(CC)cc2C(=O)c2ccc(OC)cc2)CC1	n	27	n	n	n
SMILES	S100A4 inh HTS	MLL AF4-AF9 inh	RAD52 inh	ERAP1 HTS inh	GSIS activator
N#Cc1sc2nc(N3CCCCC3)c3c(c2c1N)CCCC3	x	x	x	x	141
FC(F)(F)c1cc(CCN2CCNC[C@@H]2CC2CCCCC2)cc(C(F)(F)F)c1	n	n	n	n	+
CC(=O)Nc1ccc2c(c1)CC(=O)N(C)C[C@H](C)[C@@H](CN(C)S(C)(=O)=O)O2	x	x	x	x	n
C[C@@]12C(=O)N(c3cccc(Cl)c3)C(=O)N1[C@@H]1c3ccccc3OC[C@@H]1[C@H]2c1ccccc1	n	42.8	n	n	n
C[C@H]1CN([C@@H](C)CO)S(=O)(=O)c2ccc(C#Cc3ccc(F)cc3)cc2O[C@@H]1CN(C)C(=O)CN(C)C	n	n	65	n	n
CCOc1ccc(CCNC(=O)COC(=O)c2cccc(S(=O)(=O)N(C)C)c2)cc1OCC	n	n	n	n	n
C[C@@H]1CN([C@@H](C)CO)C(=O)c2cc(C#Cc3cccnc3)cnc2O[C@H]1CN(C)Cc1ccc(F)cc1	n	n	n	x	n
